# Published values gathered from unrelated publications.
# Compare with care: the assays were run in different laboratories.
# Target: Serine/threonine-protein kinase D3 (PRKD3, Homo sapiens, UniProt O94806)
# Sequence (O94806 1-890, as in one of the studies): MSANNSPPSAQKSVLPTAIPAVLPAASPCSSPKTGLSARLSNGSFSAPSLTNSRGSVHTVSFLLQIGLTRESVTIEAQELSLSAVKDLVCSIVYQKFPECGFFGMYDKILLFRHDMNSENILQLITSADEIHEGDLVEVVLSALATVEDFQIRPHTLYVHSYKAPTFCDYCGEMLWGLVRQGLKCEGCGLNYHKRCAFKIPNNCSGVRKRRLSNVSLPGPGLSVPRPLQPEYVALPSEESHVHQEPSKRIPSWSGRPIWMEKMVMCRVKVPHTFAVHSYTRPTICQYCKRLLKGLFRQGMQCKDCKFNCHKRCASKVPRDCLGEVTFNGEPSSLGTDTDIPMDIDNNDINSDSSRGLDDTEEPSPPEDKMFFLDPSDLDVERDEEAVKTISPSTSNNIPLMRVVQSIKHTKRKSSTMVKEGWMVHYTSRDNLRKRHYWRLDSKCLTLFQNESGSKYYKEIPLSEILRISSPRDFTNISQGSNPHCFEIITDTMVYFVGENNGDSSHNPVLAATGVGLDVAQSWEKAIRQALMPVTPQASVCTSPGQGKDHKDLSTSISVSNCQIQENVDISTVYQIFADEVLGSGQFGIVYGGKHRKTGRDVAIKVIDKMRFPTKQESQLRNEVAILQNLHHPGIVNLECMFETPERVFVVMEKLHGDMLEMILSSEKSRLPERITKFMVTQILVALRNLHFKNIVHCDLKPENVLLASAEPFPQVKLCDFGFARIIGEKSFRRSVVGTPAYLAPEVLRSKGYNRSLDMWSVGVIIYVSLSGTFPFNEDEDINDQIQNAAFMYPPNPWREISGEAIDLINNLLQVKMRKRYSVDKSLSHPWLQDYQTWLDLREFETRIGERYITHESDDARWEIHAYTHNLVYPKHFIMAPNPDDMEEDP
SMILES,assay,setting,remaining binding
CC1CCCN1c1nccc(-c2cnn3ncccc23)n1 (stereo not drawn),binding,1 µM,97%
Cc1cnc(Nc2ccc(C(=O)N3CCC(N4CCCC4)CC3)cc2)nc1-c1cc2ccccc2s1,"binding, competition with immobilised ligand",1 µM,37%
N[C@@H]1CCN(c2nccc(-c3cnn4ncccc34)n2)C1,binding,1 µM,100%
COc1cccc(CNC(=O)c2nc3scc(COCc4ccc(C(=O)O)cc4)c3c(=O)[nH]2)c1,"cell-free assay, competition with immobilised ligand",1 µM,100%
C[C@@H]1CCN(c2nccc(-c3cnn4ncccc34)n2)C1,binding,1 µM,100%
O=C(NCCCN1CCOCC1)c1ccc(Nc2ncc(Cl)c(-c3ccc(Cl)s3)n2)cc1,"binding, competition with immobilised ligand",1 µM,20%
FC(F)(F)c1ccc2c(c1)nc(-c1cccnc1)n2C1CC1,"cell-free assay, competition with immobilised ligand",1 µM,100%
c1cnn2ncc(-c3ccnc(N4CCC45COC5)n3)c2c1,binding,1 µM,71%
O=C(NCC1CCOCC1)c1n[nH]cc1NC(=O)c1c(F)cccc1F,"binding, competition with immobilised ligand",1 µM,97%
CS(=O)(=O)N1CCCC(NC(=O)[C@H](CCC2CCCCC2)NC(=O)c2ccc(CNC(=O)c3cnc4ccccn34)cc2)C1 (stereo partly drawn),"cell-free assay, competition with immobilised ligand",0.1 µM,90%
COc1ncc2cc3ccccc3nc2c1C#N,"cell-free assay, competition with immobilised ligand",5 µM,100%
COc1cnc(Nc2cccc(S(N)(=O)=O)c2)nc1N1CCN(c2ccccc2)C(=O)C1,"binding, competition with immobilised ligand",1 µM,92%
CCN1CCN(Cc2ccc(C(=O)Nc3ccc(C)c(Oc4ccc5c(c4)CC(=O)N5)c3)cc2C(F)(F)F)CC1,"binding, competition with immobilised ligand",1 µM,100%
Cc1cnn2ncc(-c3ccnc(N(C)C)n3)c2c1,binding,1 µM,98%
C=CC(=O)N1CCC(C(=O)NCC(=O)N2CCN(c3nc(-c4cnc(N)nc4C(F)F)nc(N4CCOCC4)n3)CC2)CC1,"binding, competition with immobilised ligand",1 µM,93%
Cc1c[nH]c2nccc(Oc3c(F)cc(Nc4cc(Cl)nc(N)n4)cc3F)c12,"cell-free assay, competition with immobilised ligand",0.1 µM,100%
O=C(NCCCN1CCOCC1)c1ccc(Nc2nccc(-c3cc4ccccc4s3)n2)cc1,"binding, competition with immobilised ligand",1 µM,32%
CNC(=O)c1ccc(Nc2ncc(C(F)(F)F)c(NCc3nccnc3N(C)S(C)(=O)=O)n2)cc1,"cell-free assay, competition with immobilised ligand",0.1 µM,100%
C[C@@H](c1ccc(-n2cnc3c(N)ncnc32)cc1)N1CCc2nn(C)c(Cc3ccccc3)c2C1=O,"binding, competition with immobilised ligand",0.1 µM,85%
CN(C)c1nccc(-c2cnc3ncccn23)n1,binding,1 µM,100%
CN(C)C(=O)Cn1cc(-c2nc(C3(c4ccc(-c5cnc(N)nc5)cc4)CC3)no2)cn1,"cell-free assay, competition with immobilised ligand",1 µM,92%
